Assay [1] relates to COLO 205. Description: Effect on total B-Raf level in human COLO205 cells harboring B-Raf V600E mutant at 1 to 10measured after 18 hrs by Western blot analysis. The format is functional, cell-based. The gist of the method:
(§1)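 Colo205 cells grown at 37 °C, 5% CO2 in RPMI-1640 with 10% FBS and 2 mM L-glutamine. Compounds added in DMSO (final 0.1% v/v), vehicle-only controls. Cells washed twice in ice-cold PBS, lysed in RIPA buffer (pH 8.0, with protease and phosphatase inhibitors). Lysates clarified, equalized for protein, then immunoblotted for B-Raf, C-Raf, ERK2, MEK1, pS217/221-MEK and pT202/Y204-ERK.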
A general note: In western blotting, separated proteins are transferred to a membrane and probed.

Assay [2] deals with COLO 205. Description: Effect on total ERK level in human COLO205 cells harboring B-Raf V600E mutant at 1 to 10measured after 18 hrs by Western blot analysis. The format is functional, cell-based. The gist of the method: as §1
The test system of assay [3] is COLO 205. Description: Effect on total C-Raf level in human COLO205 cells harboring B-Raf V600E mutant at 1 to 10measured after 18 hrs by Western blot analysis. The format is functional, cell-based. In a few lines: as §1
For assay [4], the system named is COLO 205. The experiment in a line: Effect on total MEK level in human COLO205 cells harboring B-Raf V600E mutant at 1 to 10measured after 18 hrs by Western blot analysis. It is filed as functional, cell-based. The gist of the method:
as §1

Assay [5] deals with T1, Dual specificity mitogen-activated protein kinase kinase; MEK1/2 (Homo sapiens) (UniProt P36507+Q02750). The experiment in a line: Inhibition of MEK phosphorylation in human COLO205 cells harboring B-Raf V600E mutant at 1 to 10 uM after 18 hrs by Western blot analysis. The format is cell-based. In a few lines: as §1
T1 sequence (P36507 whole entry, looked up): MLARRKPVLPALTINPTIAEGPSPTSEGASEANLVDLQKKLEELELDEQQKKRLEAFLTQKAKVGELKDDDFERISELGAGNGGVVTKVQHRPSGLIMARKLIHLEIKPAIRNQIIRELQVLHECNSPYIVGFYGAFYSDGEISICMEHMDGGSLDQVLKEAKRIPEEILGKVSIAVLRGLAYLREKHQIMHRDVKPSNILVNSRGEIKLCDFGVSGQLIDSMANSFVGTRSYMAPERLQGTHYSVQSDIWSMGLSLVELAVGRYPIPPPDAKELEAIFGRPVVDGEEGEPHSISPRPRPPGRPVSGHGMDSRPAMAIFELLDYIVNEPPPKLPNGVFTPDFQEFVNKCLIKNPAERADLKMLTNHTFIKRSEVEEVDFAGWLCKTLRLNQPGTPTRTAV
T1 sequence (Q02750 whole entry, looked up): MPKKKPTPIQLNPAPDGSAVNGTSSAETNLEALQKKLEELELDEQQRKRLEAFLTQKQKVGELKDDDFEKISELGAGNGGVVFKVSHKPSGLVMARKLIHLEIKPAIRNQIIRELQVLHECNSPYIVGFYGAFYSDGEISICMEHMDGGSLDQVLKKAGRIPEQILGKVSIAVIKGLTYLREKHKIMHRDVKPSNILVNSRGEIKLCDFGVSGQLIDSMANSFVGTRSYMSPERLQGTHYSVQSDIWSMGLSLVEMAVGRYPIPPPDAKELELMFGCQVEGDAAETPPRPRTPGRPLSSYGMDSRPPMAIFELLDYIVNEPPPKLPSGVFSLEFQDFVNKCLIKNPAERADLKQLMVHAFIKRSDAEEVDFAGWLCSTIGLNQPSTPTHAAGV
Assay [6] has as its target Dual specificity mitogen-activated protein kinase kinase 1 (Homo sapiens) (UniProt Q02750). The experiment in a line: Inhibition of wild-type MEK1 (unknown origin) at 10 uM using inactive ERK2 as substrate pretreated for 20 mins followed by substrate addition and measured after 30 mins in presence of [gamma32P]ATP by autoradiography.
For assay [7], the target named is T1, Dual specificity mitogen-activated protein kinase kinase; MEK1/2 (Homo sapiens). The experiment in a line: Increase in MEK phosphorylation in human COLO205 cells harboring B-Raf V600E mutant at 1 uM after 18 hrs by Western blot analysis. The format is cell-based. In a few lines:
as §1

The species entered for assay [8] is Homo sapiens. The experiment in a line: Inhibition of ERK (unknown origin).
Assay [9] concerns the target RAF proto-oncogene serine/threonine-protein kinase (Homo sapiens) (UniProt P04049). The experiment in a line: Inhibition of C-Raf (unknown origin) at 10 uM using inactive MEK as substrate pretreated for 20 mins followed by substrate addition and measured after 30 mins in presence of [gamma32P]ATP by autoradiography.
In assay [10] the target is Serine/threonine-protein kinase B-raf (Homo sapiens) (UniProt P15056). The experiment in a line: Inhibition of B-Raf (unknown origin) at 10 uM using inactive MEK as substrate pretreated for 20 mins followed by substrate addition and measured after 30 mins in presence of [gamma32P]ATP by autoradiography.
Serine/threonine-protein kinase B-raf (Homo sapiens), sequence (P15056 whole entry): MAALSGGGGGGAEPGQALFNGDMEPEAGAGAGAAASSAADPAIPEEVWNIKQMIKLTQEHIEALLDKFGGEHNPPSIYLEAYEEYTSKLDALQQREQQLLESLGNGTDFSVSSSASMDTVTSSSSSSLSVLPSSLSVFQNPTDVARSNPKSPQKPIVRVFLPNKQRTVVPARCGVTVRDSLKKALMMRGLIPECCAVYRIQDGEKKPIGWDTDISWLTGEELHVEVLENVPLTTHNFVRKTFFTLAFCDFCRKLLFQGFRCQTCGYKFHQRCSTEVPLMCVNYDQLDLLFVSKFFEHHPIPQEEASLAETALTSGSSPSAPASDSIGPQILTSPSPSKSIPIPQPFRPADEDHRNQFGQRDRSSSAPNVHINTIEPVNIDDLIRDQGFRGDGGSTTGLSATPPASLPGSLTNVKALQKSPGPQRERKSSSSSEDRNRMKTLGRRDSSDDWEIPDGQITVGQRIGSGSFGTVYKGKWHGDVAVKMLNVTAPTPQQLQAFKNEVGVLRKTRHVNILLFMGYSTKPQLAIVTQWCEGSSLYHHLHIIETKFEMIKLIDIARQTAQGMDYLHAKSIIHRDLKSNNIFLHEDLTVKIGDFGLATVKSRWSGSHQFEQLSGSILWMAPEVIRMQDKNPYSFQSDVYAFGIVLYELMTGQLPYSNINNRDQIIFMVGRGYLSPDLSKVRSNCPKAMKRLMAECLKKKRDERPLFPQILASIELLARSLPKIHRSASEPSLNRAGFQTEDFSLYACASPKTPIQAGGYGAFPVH
The subject of assay [11] is COLO 205. Description: Down regulation of total ERK level in human COLO205 cells harboring B-Raf V600E mutant at 1 to 10 uM measured after 18 hrs by Western blot analysis. It is filed as functional, cell-based. The gist of the method:
as §1

The subject of assay [12] is SK-MEL-5. The experiment in a line: Growth inhibition of human SK-MEL-5 cells harboring B-Raf V600E mutant after 48 hrs by sulforhodamine B assay. It is filed as functional, cell-based. In a few lines: (§2)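 Tested in the NCI-60 human tumor cell line screen as DMSO solutions. Results analyzed with CellMiner bioinformatics tools.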
For assay [13], the system named is Malme-3M. Description: Growth inhibition of human MALME-3M cells harboring B-Raf V600E mutant after 48 hrs by sulforhodamine B assay. The format is functional, cell-based. The gist of the method: as §2
Assay [14] relates to COLO 205. The experiment in a line: Growth inhibition of human COLO205 cells harboring B-Raf V600E mutant after 48 hrs by sulforhodamine B assay. The format is functional, cell-based. In a few lines:
as §2

Assay [15] relates to MDA-MB-435. Description: Growth inhibition of human MDA-MB-435 cells harboring B-Raf V600E mutant after 48 hrs by sulforhodamine B assay. It is filed as functional, cell-based. The gist of the method:
as §2
For orientation: In SRB staining, fixed cells bind dye roughly in proportion to their protein.

Assay [16] has as its system Serine/threonine-protein kinase B-raf (Homo sapiens), P15056 [V600E]. The experiment in a line: Increase in ERK phosphorylation in human COLO205 cells harboring B-Raf V600E mutant at 1 uM after 18 hrs by Western blot analysis. The format is cell-based. In a few lines:
as §1

Active and inactive are the calls of the source. The rule behind the calls is not given here.

RAF proto-oncogene serine/threonine-protein kinase (Homo sapiens), sequence (P04049 whole entry): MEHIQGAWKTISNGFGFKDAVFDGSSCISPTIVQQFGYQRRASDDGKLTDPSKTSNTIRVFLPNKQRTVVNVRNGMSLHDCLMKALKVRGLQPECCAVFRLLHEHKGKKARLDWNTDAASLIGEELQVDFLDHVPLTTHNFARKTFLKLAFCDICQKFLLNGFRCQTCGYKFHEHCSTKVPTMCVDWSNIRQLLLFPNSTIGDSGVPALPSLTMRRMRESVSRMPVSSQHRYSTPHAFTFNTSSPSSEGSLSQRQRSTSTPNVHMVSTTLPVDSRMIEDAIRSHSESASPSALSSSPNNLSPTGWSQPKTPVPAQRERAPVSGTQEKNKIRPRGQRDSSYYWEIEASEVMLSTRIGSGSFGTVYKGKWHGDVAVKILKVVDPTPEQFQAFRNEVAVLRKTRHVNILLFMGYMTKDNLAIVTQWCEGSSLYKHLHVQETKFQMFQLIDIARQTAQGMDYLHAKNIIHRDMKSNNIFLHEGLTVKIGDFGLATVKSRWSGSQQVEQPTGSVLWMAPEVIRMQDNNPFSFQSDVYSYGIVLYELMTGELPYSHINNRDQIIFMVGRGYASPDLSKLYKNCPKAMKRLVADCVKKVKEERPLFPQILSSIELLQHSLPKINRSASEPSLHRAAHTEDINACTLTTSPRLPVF
Dual specificity mitogen-activated protein kinase kinase 1 (Homo sapiens), sequence (Q02750 whole entry): as the sequence (Q02750 whole entry, looked up) above
Serine/threonine-protein kinase B-raf (Homo sapiens), P15056 [V600E], sequence (P15056 whole entry V600E): as the sequence (P15056 whole entry) above, with V600E counted along it

In the case of `CN(C)CCOc1ccc(-c2nc(-c3ccc4c(c3)CC/C4=N/O)c(-c3ccncc3)[nH]2)cc1`, the outcome in assay [1], in assay [2], in assay [3] and in [4] was inactive. The inhibition entry in assay [5] is “Active”.
`N=C1C2=C(NCC[S+]2[O-])C(=O)c2[nH]cc(CO)c21` (stereo unspecified): the inhibition entry in [6], in assay [8], in assay [9] and in [10] was “inactive” in each case. Further, the outcome in assay [7] was Active. Further, in [11], the result was inactive.
Take `CSC1=C(N)C(=O)c2[nH]cc(CO)c2C1=N`: the “growth inhibition (GI)” value in assay [12], in [13], in assay [14] and in assay [15] was “Active” in each case. For the same compound, the inhibition entry in assay [6], in [8], in [9] and in [10] was “inactive” throughout. In addition, the outcome in assay [11] was inactive.
As to `N=C1C2=C(NCCS2)C(=O)c2[nH]cc(CO)c21`, the “growth inhibition (GI)” value in assay [12], in assay [13], in assay [14] and in assay [15] was “Active” in each case. Besides, the result in assay [16] and in assay [7] was Active. In addition, the inhibition entry in assay [6], in [8], in [9] and in assay [10] was “inactive” in each case. Further, in assay [11], the result was inactive.

Values taken from ChEMBL document CHEMBL4145646, “Macrophilones from the Marine Hydroid Macrorhynchia philippina Can Inhibit ERK Cascade Signaling” (J Nat Prod, 2018).
